# Shown are actives, neighbours in structure and some others; about 4.6% of the full set was active somewhere.
# CHO parental Ca – counter-screen: ATP calcium response change in parental CHO cells. parental CHO-K1, ATP-induced calcium, Fluo-8 fluorescence. inhibition, % at 5.6 µM. 330,000 compounds, 0.63% hits;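 active = inhibition above that plate's mean sample inhibition plus 3 SD, cut at about 26% in these data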
#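 Test system: parental CHO cells; detection: calcium-sensitive Fluo-8 fluorescence; evaluation: percent inhibition of calcium signal; also added: ATP as calcium-mobilizing challenge; repeats: one well per compound; control set: ATP-challenged DMSO wells low, unchallenged DMSO wells high; compound: single nominal dose of 5.6 µM per compound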
# TAAR1 antag – human TAAR1 antagonism; CHO RD-HGA16 TAAR1, Fluo-8 calcium fluorescence, antagonist; 360,000 compounds, 1.5% hits; inhibition, % at 3 µM; Q96RJ0;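 active = inhibition above a per-plate cutoff, the mean inhibition of test compounds on that plate plus 3 SD, cut at about 49% in these data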
# Target sequence (Q96RJ0 whole entry, looked up): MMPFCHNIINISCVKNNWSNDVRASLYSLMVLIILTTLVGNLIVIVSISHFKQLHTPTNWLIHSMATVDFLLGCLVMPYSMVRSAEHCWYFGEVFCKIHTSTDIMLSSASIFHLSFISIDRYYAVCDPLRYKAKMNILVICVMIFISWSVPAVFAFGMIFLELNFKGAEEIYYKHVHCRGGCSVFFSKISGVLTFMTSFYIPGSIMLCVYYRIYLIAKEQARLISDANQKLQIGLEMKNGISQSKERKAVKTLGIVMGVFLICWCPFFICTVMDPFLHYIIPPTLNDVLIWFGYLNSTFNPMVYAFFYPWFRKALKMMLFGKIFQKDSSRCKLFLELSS
#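 System: CHO RD-HGA16 cells bearing hTAAR1. Reagent: EC80 β-phenethylamine stimulus. Schedule: seeding 17-24 h prior, 75-min 37 °C, 30-min RT dye loading. Signal: Fluo-8 intracellular calcium dye fluorescence, real-time kinetic reads. Read-out: % inhibition from peak post-agonist over basal fluorescence ratio. Benchmarks: vehicle wells and EC80 agonist wells. Replicates: n of 1.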
# TAAR1 ag – human TAAR1 agonism; Q96RJ0; CHO RD-HGA16 TAAR1, Fluo-8 calcium fluorescence; vehicle wells 0%, saturating PEA agonist 100%; activation, % at 3 µM; 360,000 compounds, 0.99% hits;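 active = activation above the mean activation of all test compounds in the run plus 3 SD, cut at about 38% in these data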
#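 Test system: RD-HGA16 (CHO) cells co-expressing Gα16 and hTAAR1; dosing: one-point dosing at 3 µM (nominal); timing: 17-24 h seeding, 75 min 37 °C dye, 30 min RT; signal: kinetic Fluo-8 calcium fluorescence; read-out basis: % activation relative to PEA EC100 response; controls: DMSO and PEA EC100; replicates: n 1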
# OX1R antag-1 – antagonists of human orexin 1 receptor; 330,000 compounds, 0.43% hits; AID 434989; CHO/OX1R cells, Fluo-8 calcium fluorescence, orexin A; O43613; inhibition, % at 5 µM;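 active = inhibition above its plate's threshold, mean inhibition of all tested compounds on the plate plus 3 SD, cut at about 37% in these data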
# GPR7 antag – blocks human GPR7 receptor signaling; inhibition, % at 4.4 µM; P48145; 290,000 compounds, 1.1% hits; GPR7-expressing cells, fluorescence antagonist assay; in the data active = inhibition above about 16%, passing the limit was not always enough;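 also: cells stimulated with the agonist NPW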
# Target sequence (P48145 whole entry, looked up): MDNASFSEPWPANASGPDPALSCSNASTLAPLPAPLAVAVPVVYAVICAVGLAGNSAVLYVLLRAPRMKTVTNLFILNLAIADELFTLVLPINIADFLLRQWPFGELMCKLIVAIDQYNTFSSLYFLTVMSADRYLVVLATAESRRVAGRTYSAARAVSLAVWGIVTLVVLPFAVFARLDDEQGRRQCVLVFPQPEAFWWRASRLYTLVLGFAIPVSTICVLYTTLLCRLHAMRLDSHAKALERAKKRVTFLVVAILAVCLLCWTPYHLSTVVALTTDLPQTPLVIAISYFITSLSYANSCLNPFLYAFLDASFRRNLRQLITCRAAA
# OX1R antag-2 – OX1R (human) antagonism | O43613 | OX1R-expressing cells, FRET antagonist read-out | inhibition, % at 6.6 µM | 330,000 compounds, 1.8% hits; in the data active = inhibition mostly above about 38%, no sharp cut-off; inactive = mostly below about 40%
# OX1R HTRF conf – confirmation of human orexin 1 receptor antagonists, HTRF format; shares compounds with OX1R antag-2; OX1R-expressing cells, HTRF antagonist assay; inhibition, % at 6.6 µM; 1,800 compounds, 49% hits; AID 492964; in the data active = inhibition above about 55%;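 also: CHO cells expressing OX1R stimulated with orexin A at about EC80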
# CHO-K1 HTRF cnt – counter-screen for OX1R antagonists: effect in parental CHO-K1 cells; shares compounds with OX1R antag-2; HTRF counterscreen; inhibition, % at 6.6 µM; 1,800 compounds, 48% hits; AID 493232; in the data active = inhibition above about 17%
# Numbers stand for hits; . = inactive; / = no result shown.
SMILES,CHO parental Ca,TAAR1 antag,TAAR1 ag,OX1R antag-1,GPR7 antag,OX1R antag-2,OX1R HTRF conf,CHO-K1 HTRF cnt
O=C(CN1C2=NCCCN2c2ccccc21)c1ccc([N+](=O)[O-])cc1,.,.,.,.,.,87,58,62
CC(C)Oc1ccc(C(=O)Nc2cccc3cccnc23)cc1,.,.,.,.,.,79,.,.
CCn1c(NC(=O)C(C)C)c(-c2ccccc2)c(=O)c2ccccc21,.,.,.,.,.,.,/,/
O=C(CN1C(=O)S/C(=C/c2ccncc2)C1=O)N1CCOCC1,.,.,.,.,.,.,/,/
COc1ccccc1NC(=O)N1CCN(c2ccc(F)cc2)CC1,.,.,.,.,.,.,/,/
O=C(Cc1ccccc1)NCC(=O)OCC(=O)c1ccc([N+](=O)[O-])cc1,.,.,.,.,.,86,.,42
CCOC(=O)Cc1csc(SCC(=O)NC2CCC(C)CC2)n1 (centres undefined),.,.,.,.,/,.,/,/
C=CCn1c(=N)c(C(=O)NCCCOC)cc2c(=O)n3ccccc3nc21,.,.,.,.,.,137,56,83
O=C(Nc1cccc(Cl)c1)c1ccccc1,.,.,.,.,/,.,/,/
COc1ccc(CNn2c(C)nc3ccccc3c2=O)cc1,.,.,.,.,.,.,/,/
Nc1cc2nsnc2cc1Br,.,.,.,.,.,.,/,/
CNC(=S)N(CCc1ccccc1)Cc1cc2cc(OC)c(OC)cc2[nH]c1=O,.,.,.,.,.,.,/,/
CC1=C(C#N)C(c2cccnc2)C2=C(N1)c1ccccc1C2=O (centres undefined),.,.,.,.,.,96,.,.
Cc1ccc2c(ccn3cc4c(c(=O)n(C)c(=O)n4C)c23)c1,.,.,.,.,.,86,88,.
CCCc1ccc(C(O)c2ncc(-c3ccccc3)[nH]2)cc1 (centres undefined),/,.,.,/,/,/,/,/
O=C(Cc1n[nH]c(=O)c2ccccc12)OCC(=O)c1ccc(F)cc1,.,.,.,.,/,.,/,/
CCn1c(=O)cc(OCC(=O)Nc2ccccc2N2CCN(C)CC2)c2ccccc21,.,.,.,.,.,.,/,/
COc1ccc(C(=O)NCc2nnc(SCC(=O)Nc3nnc(C)s3)o2)cc1,.,.,.,.,.,.,/,/
O=C(NCCN1C(=O)S/C(=C\c2ccc(Cl)c([N+](=O)[O-])c2)C1=O)C1=COCCO1,.,.,.,.,/,83.0,.,57.3
C[C@@H]1COC(=O)[C@H](NC(=O)OCC2c3ccccc3-c3ccccc32)C/C=C\C[C@@H](CC(=O)N(CCO)Cc2ccccc2)C(=O)N1,.,/,/,.,/,.,/,/
COc1ccccc1NC(=O)Nc1nc(CC(=O)Nc2ccc(F)c(F)c2)cs1,.,.,.,.,/,.,/,/
CCCSc1nnc(NC(=O)Nc2ccc(C)cc2)s1,.,.,.,.,.,.,/,/
O=C(C1=C[C@@H](C2CCCCC2)C[C@@H](OCCCCO)O1)N1CCN(Cc2ccccc2)CC1,.,.,.,.,.,.,/,/
COc1ccc(/C=C/C(=O)N2CCCc3ccccc32)cc1,.,.,.,.,.,.,/,/
COc1ccc(NC(=O)c2ccc3c(=O)n(-c4ccc(OC)cc4OC)c(=S)[nH]c3c2)c(OC)c1,.,.,.,.,.,.,/,/
SMILES,CHO parental Ca,TAAR1 antag,TAAR1 ag,OX1R antag-1,GPR7 antag,OX1R antag-2,OX1R HTRF conf,CHO-K1 HTRF cnt
COc1cccc(/C=N/NC(=O)CN(C2=NS(=O)(=O)c3ccccc32)c2ccccc2)c1,.,.,.,.,.,.,/,/
CSc1nccc(-c2nn(-c3ccc(C)cc3)ccc2=O)n1,.,.,.,.,.,.,/,/
O=C(CN1C(=O)S/C(=C/c2cccnc2)C1=O)N1CCOCC1,.,.,.,.,.,112,.,72
COC(=O)c1ccccc1NC(=O)COc1ccc2c(c1)OCO2,.,.,.,.,.,80,63,.
CNS(=O)(=O)c1cc2c3c(cccc3c1)C(=O)NC2=O,.,.,.,.,.,130,.,78
COC(=O)c1ccc(N=Cc2c(-c3ccccc3)[nH][nH]c2=O)cc1,.,.,.,.,.,.,/,/
CCCS(=O)(=O)N1CCN(c2cc3c(cc2[N+](=O)[O-])n(C)c(=O)n3C)CC1,.,.,.,.,.,78,.,49
N/C(=N\OC(=O)c1cccc([N+](=O)[O-])c1)c1ccccn1,.,.,.,.,.,97,.,38
CCN1CCc2c(C#N)c(N3CCOCC3)nc(NCCO)c2C1,.,.,.,.,.,78,.,.
O=C1c2cccc3cc([N+](=O)[O-])cc(c23)C(=O)N1c1nncs1,.,.,.,.,/,77.7,61.0,86.1
N#Cc1cc2c(=O)n3ccccc3nc2n(-c2ccc(Cl)cc2)c1=O,.,.,.,.,.,.,/,/
O=C(CN1CCN(c2ccc(O)cc2)CC1)Nc1cc([N+](=O)[O-])ccc1Cl,.,.,.,.,.,79,.,47
COc1ccc2c(Cl)c(C(=O)N/N=C/c3ccc4c(c3)OCO4)sc2c1,.,.,.,.,.,.,/,/
O=C(Nc1cccc(-c2ccccc2)c1)N1CCN(C(=O)Nc2cccc(-c3ccccc3)c2)CC1,.,.,.,.,.,.,/,/
N/C(=N/S(=O)(=O)c1ccccc1)c1cccc([N+](=O)[O-])c1,.,.,.,.,.,90,.,21
Cc1cc(C(=O)Nc2ccccc2)oc1C,.,.,.,.,.,.,/,/
NS(=O)(=O)c1ccc(O)c(NC(=O)c2ccc([N+](=O)[O-])cc2)c1,.,.,.,.,.,92,.,47
COc1c(C)cc(Br)cc1C(=O)Nc1cccc(NC(=O)c2ccco2)c1,.,/,/,.,.,.,/,/
COc1ccc2nc(NC(=O)c3cccnc3SC)sc2c1,.,.,.,.,.,88,77,.
COc1ccc(Br)cc1/C=C/C(=O)Nc1ccc(C)cc1,.,.,.,.,.,95,69,22
C/C(CC(=O)Nc1ccccc1)=N\NC(=O)COc1ccc(C)cc1Br,.,.,.,.,.,.,/,/
O=C(NCCCN1CCCC1=O)c1ccc([N+](=O)[O-])s1,.,.,.,.,/,119,57,71
Cc1cc(C)c(NC(=O)C2CCCN2CCOC(=O)c2cccc([N+](=O)[O-])c2)c(C)c1 (centres undefined),.,.,.,.,.,97,70,.
O=C(OCC#CCSc1nnc(-c2ccc([N+](=O)[O-])cc2)o1)c1cccs1,.,.,.,.,.,87,.,30
O=C(O)c1ccc(NC(=O)c2ccc3c(c2)C(=O)N(CC2CCCO2)C3=O)cc1 (centres undefined),.,.,.,.,.,78,.,32
Cc1cc(C)c(C#N)c(SCc2nnc(-c3ccccc3)o2)n1,.,.,.,.,.,81,.,.
Cc1cccc(C)c1N=C1C(=O)Nc2ccccc21,.,.,.,.,.,.,/,/
CC(=O)c1cccc(NC(=O)COC(=O)CCC(=O)c2ccc(F)cc2)c1,.,.,.,.,/,.,/,/
